Starred links: 1 amine or outer side, 2 acyl side, 3 side chain; linkers in the order of their positions; H or OH if unused. Non-standard residues stand in square brackets, D forms with d. Residues, ends and D or L forms follow the SMILES beside them. *: point of attachment. Hydrocinnamoyl = O=C(CCc1ccccc1)*; Phg = N[C@H](C(=O)O)c1ccccc1; Suc = O=C(CCC(=O)[*:2])[*:1]; X1 = O=C(/C=C/c1ccccc1)*; Bz = O=C(c1ccccc1)*
Experiment: In vitro Inhibition of fibrin clot formation relative to a blank control after thrombin addition to plasma in human
Assay type: functional, cell-free
Method in brief: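 Fasted donor human plasma collected in 0.1% EDTA (final), filter-sterilized, stored at -20 °C. Bovine thrombin (0.2 pmol) preincubated with peptide 10 min at 24 °C. Then 1:10 diluted plasma in NaCl/sodium phosphate was added. Buffer pH 7.4 with 0.1% BSA.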

IC50	Compound
> 250 µM	CC[C@H](C)[C@H](NC(=O)[C@H](CCC(=O)O)NC(=O)[C@H](CCC(=O)O)NC(=O)[C@@H](NC(=O)[C@H](CC(=O)O)NC(=O)CN)c1ccccc1)C(=O)N1CCC[C@H]1C(=O)N[C@@H](CCC(=O)O)C(=O)N[C@@H](CCC(=O)O)C(=O)N[C@@H](Cc1ccc(O)cc1)C(=O)N[C@@H](CC(C)C)C(=O)N[C@@H](CCC(N)=O)C(=O)O (H-GD[Phg]EEIPEEYLQ-OH)
1.7 µM	CC[C@H](C)[C@H](NC(=O)[C@H](CCC(=O)O)NC(=O)[C@H](CCC(=O)O)NC(=O)[C@H](Cc1ccccc1)NC(=O)CCC(=O)O)C(=O)N1CCC[C@H]1C(=O)N[C@@H](CCC(=O)O)C(=O)N[C@@H](CCC(=O)O)C(=O)N[C@@H](Cc1ccc(O)cc1)C(=O)N[C@@H](CC(C)C)C(=O)N[C@@H](CCC(N)=O)C(=O)O (Suc-FEEIPEEYLQ-OH)

The remaining lines, values behind:

Compound	IC50
CC[C@H](C)[C@H](NC(=O)[C@H](CCC(=O)O)NC(=O)[C@H](CCC(=O)O)NC(=O)c1ccccc1)C(=O)N1CCC[C@H]1C(=O)N[C@@H](CCC(=O)O)C(=O)N[C@@H](CCC(=O)O)C(=O)N[C@@H](Cc1ccc(O)cc1)C(=O)N[C@@H](CC(C)C)C(N)=O (Bz-EEIPEEYL-NH2)	> 250 µM
CC[C@H](C)[C@H](NC(=O)[C@H](CCC(=O)O)NC(=O)[C@H](CCC(=O)O)NC(=O)CCc1ccccc1)C(=O)N1CCC[C@H]1C(=O)N[C@@H](CCC(=O)O)C(=O)N[C@@H](CCC(=O)O)C(=O)N[C@@H](Cc1ccc(O)cc1)C(=O)N[C@@H](CC(C)C)C(N)=O (Hydrocinnamoyl-EEIPEEYL-NH2)	> 250 µM
CC[C@H](C)[C@H](NC(=O)[C@H](CCC(=O)O)NC(=O)[C@H](CCC(=O)O)NC(=O)/C=C/c1ccccc1)C(=O)N1CCC[C@H]1C(=O)N[C@@H](CCC(=O)O)C(=O)N[C@@H](CCC(=O)O)C(=O)N[C@@H](Cc1ccc(O)cc1)C(=O)N[C@@H](CC(C)C)C(N)=O (X1-EEIPEEYL-NH2)	> 250 µM
H-FEEIPEEYLQ-OH	34 µM
